One data set relates to HeLa. As to the kind of experiment: (§1) Cytotoxicity against human HeLa cells assessed as cell growth inhibition measured after 24 hrs by Celltiter Glo luminescent assay. The class given is cell-based. To be noted: hela, 24 h.
In data set [1] the test system is Staphylococcus aureus. As to the kind of experiment: Antibacterial activity against methicillin resistant Staphylococcus aureus ATCC BAA-44 after 18 hrs by broth microdilution method. To be noted: ATCC BAA-44, 18 h. Format: functional. In short, it runs like this:
(§2)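 Compound alone, MIC by standard CLSI broth microdilution; lowest concentration with no growth, reported in μg/mL; confirmed in triplicate.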

Data set [2] has as its system Staphylococcus aureus. Kind of data set: Potentiation of cefazolin induced antibacterial activity against methicillin resistant Staphylococcus aureus ATCC BAA-44 assessed as minimum resensitizing concentration after 18 hrs by broth microdilution method. To be noted: ATCC BAA-44, 18 h, read-out: MEC. The class given is functional. In a few lines: (§3)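 Compound titrated in the presence of cefazolin at its CLSI breakpoint (8 μg/mL); MRC is the compound concentration at which no overnight growth occurs, in μg/mL; confirmed in triplicate.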

Data set [3] has as its system Staphylococcus aureus. As to the kind of experiment: Ratio of MIC for antibacterial activity against methicillin resistant Staphylococcus aureus ATCC BAA-44 to MEC for potentiation of cefazolin induced antibacterial activity against methicillin resistant Staphylococcus aureus ATCC BAA-44. The class given is functional. In a few lines:
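Compound MIC alone (CLSI broth microdilution) divided by its MRC with cefazolin at the 8 μg/mL breakpoint, both against MRSA BAA-44; each confirmed in triplicate.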

For data set [4], the system named is Staphylococcus aureus. Kind of data set: Antibacterial activity against methicillin resistant Staphylococcus aureus ATCC BAA-44 at 128 to 256 ug/ml after 18 hrs by broth microdilution method. Format: functional, organism-based.
A short description of data set [5]: as §1. The class given is cell-based. The settings on record: HeLa cells.
Data set [6] deals with Staphylococcus aureus. Kind of data set: Antibacterial activity against methicillin resistant Staphylococcus aureus ATCC BAA-1764 after 18 hrs by broth microdilution method. To be noted: ATCC BAA-1764, 18 h. The class given is functional. In a few lines: as §2
(In broth dilution the organism is exposed to a series of concentrations in liquid medium.)

Data set [7] concerns Staphylococcus aureus. As to the kind of experiment: Potentiation of cefazolin induced antibacterial activity against methicillin resistant Staphylococcus aureus ATCC BAA-1764 assessed as minimum resensitizing concentration after 18 hrs by broth microdilution method. Format: functional. The settings on record: ATCC BAA-1764, 18 h, read-out: MEC. In short, it runs like this: as §3

In data set [8] the test system is Staphylococcus aureus. Kind of data set: Potentiation of cefazolin induced antibacterial activity against methicillin resistant Staphylococcus aureus NR-46411 assessed as minimum resensitizing concentration after 18 hrs by broth microdilution method. Format: functional. To be noted: NR-46411, 18 h, read-out: MEC. In short, it runs like this: as §3
For data set [9], the system named is Staphylococcus aureus. As to the kind of experiment: Potentiation of cefazolin induced antibacterial activity against methicillin resistant Staphylococcus aureus NRS384 assessed as minimum resensitizing concentration after 18 hrs by broth microdilution method. The class given is functional. The settings on record: NRS384, 18 h, read-out: MEC. In short, it runs like this: as §3

In data set [10] the test system is Staphylococcus aureus. Kind of data set: Potentiation of cefazolin induced antibacterial activity against methicillin resistant Staphylococcus aureus NRS100 assessed as minimum resensitizing concentration after 18 hrs by broth microdilution method. The class given is functional. To be noted: NRS100, 18 h, read-out: MEC. In a few lines:
as §3

Data set [11] has as its system Staphylococcus aureus. Kind of data set: Potentiation of cefuroxime induced antibacterial activity against methicillin resistant Staphylococcus aureus ATCC BAA-1764 assessed as minimum resensitizing concentration after 18 hrs by broth microdilution method. Format: functional. The settings on record: ATCC BAA-1764, 18 h, read-out: MEC. In short, it runs like this:
(§4)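 Compound titrated with cefuroxime, using the same method as the cefazolin MRC; MRC is the lowest compound concentration preventing overnight growth, in μg/mL.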

The test system of data set [12] is Staphylococcus aureus. As to the kind of experiment: Potentiation of cefuroxime induced antibacterial activity against methicillin resistant Staphylococcus aureus NR-46411 assessed as minimum resensitizing concentration after 18 hrs by broth microdilution method. Format: functional. To be noted: NR-46411, 18 h, read-out: MEC. In short, it runs like this: as §4

For data set [13], the system named is Staphylococcus aureus. Kind of data set: Potentiation of cefuroxime induced antibacterial activity against methicillin resistant Staphylococcus aureus NRS384 assessed as minimum resensitizing concentration after 18 hrs by broth microdilution method. Format: functional. To be noted: NRS384, 18 h, read-out: MEC. In a few lines:
as §4

For data set [14], the system named is Staphylococcus aureus. As to the kind of experiment: Potentiation of cefuroxime mediated antibacterial activity against methicillin resistant Staphylococcus aureus NRS100 assessed as minimum resensitizing concentration after 18 hrs by broth microdilution method. The settings on record: NRS100, 18 h, read-out: MEC. Format: functional. In a few lines: as §4

The subject of data set [15] is Staphylococcus aureus. Kind of data set: Potentiation of cefazolin induced antibacterial activity against Staphylococcus aureus ATCC BAA-1683 assessed as minimum resensitizing concentration after 18 hrs by broth microdilution method. Format: functional. To be noted: ATCC BAA-1683, 18 h, read-out: MEC. In short, it runs like this: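 MRSA BAA-1683 grown overnight with cefazolin held at its CLSI breakpoint, 8 μg/mL, plus varying analogue; MRC = analogue concentration giving no overnight growth; confirmed in triplicate.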

The subject of data set [16] is Staphylococcus aureus. As to the kind of experiment: Potentiation of cefuroxime induced antibacterial activity against Staphylococcus aureus ATCC BAA-1683 assessed as minimum resensitizing concentration after 18 hrs by broth microdilution method. The class given is functional. To be noted: ATCC BAA-1683, 18 h, read-out: MEC. In a few lines:
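MRSA BAA-1683 grown overnight with cefuroxime plus varying analogue, method as for cefazolin MRC (antibiotic at CLSI breakpoint); MRC = analogue concentration giving no overnight growth; confirmed in triplicate.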

As usually defined, the GI50 is the concentration that inhibits growth by half. A word on the MIC: it is the smallest concentration in the dilution series that meets the test's criterion for growth inhibition. Lower therefore signals greater potency.

The structures appear in SMILES notation. In brackets after ≈: the same amount, converted by molar mass. Activity calls are given as the source filed them. Bounds are passed on as bounds.

For `COC(=O)C1CN(c2nc3ccc(Cl)cc3s2)Cc2[nH]c3ccc(Cl)cc3c21` (racemic), the GI50 in the data set with HeLa turned out to be 6.6 µg/mL (≈ 15.3 µM). For the same compound, the MIC against Staphylococcus aureus [1] is > 32 µg/mL. In addition, the minimal effective concentration in the data set on Staphylococcus aureus [2] stood at 1 µg/mL. For the same compound, the Ratio in the data set on Staphylococcus aureus [3] is reported as 32.

Turning to `FC(F)(F)c1cccc2sc(N3CCc4c([nH]c5ccc(Cl)cc45)C3)nc12`, the GI50 in the data set with HeLa is 8 µg/mL (≈ 19.6 µM). The MIC against Staphylococcus aureus [1] is > 32 µg/mL. The minimal effective concentration in the data set on Staphylococcus aureus [2] is 1 µg/mL. Further, in the data set with Staphylococcus aureus [3], the Ratio turned out to be 32.

With `FC(F)(F)Oc1ccc2nc(N3CCc4c([nH]c5ccc(Cl)cc45)C3)sc2c1`, the GI50 with HeLa was 7.3 µg/mL (≈ 17.2 µM). Further, the minimal effective concentration with Staphylococcus aureus [2] is 1 µg/mL. In addition, the Ratio in the data set with Staphylococcus aureus [3] is 0.

For `CO/N=C(\C(=O)N[C@@H]1C(=O)N2C(C(=O)O)=C(COC(N)=O)CS[C@H]12)c1ccco1`, the outcome in the data set on Staphylococcus aureus [4] was Active.

In the case of `Clc1ccc2nc(N3CCc4c([nH]c5ccc(Cl)cc45)C3)sc2c1`, the GI50 in the data set with HeLa is 13.2 µg/mL (≈ 35.3 µM). In addition, the MIC against Staphylococcus aureus [1] was > 64 µg/mL. Also, in the data set with Staphylococcus aureus [2], the minimal effective concentration worked out at 2 µg/mL. In addition, the Ratio with Staphylococcus aureus [3] is given as 32.

On to `S=C(Nc1ccc(Cl)cc1)N1CCc2c([nH]c3ccc(Cl)cc23)C1`, for which 4 µg/mL (≈ 10.6 µM) was the least that counted as inhibitory in the data set on Staphylococcus aureus [1] (MIC). The minimal effective concentration in the data set with Staphylococcus aureus [2] was determined as 2 µg/mL. Further, in the data set on Staphylococcus aureus [3], the Ratio worked out at 2.

In the case of `Cc1nnc(SCC2=C(C(=O)O)N3C(=O)[C@@H](NC(=O)Cn4cnnn4)[C@H]3SC2)s1`, the outcome in the data set with Staphylococcus aureus [4] was Active.

On to `Clc1ccc2[nH]c3c(c2c1)CCN(c1nc2c(Cl)cccc2s1)C3`, for which the GI50 with HeLa is 27.7 µg/mL (≈ 74 µM). Further, the MIC against Staphylococcus aureus [1] is > 64 µg/mL. For the same compound, the minimal effective concentration with Staphylococcus aureus [2] stood at 2 µg/mL. Moreover, the Ratio in the data set with Staphylococcus aureus [3] was 32.

For the compound `Nc1cc(Cl)c2nc(N3CCc4c([nH]c5ccc(Cl)cc45)C3)sc2c1`, the GI50 at 24 h in [5] is > 100 µg/mL. In addition, the MIC against Staphylococcus aureus [6] was > 32 µg/mL. For the same compound, the minimal effective concentration in the data set with Staphylococcus aureus [7] is 0.5 µg/mL; with Staphylococcus aureus [8] it was 0.5 µg/mL; in the data set with Staphylococcus aureus [9], 4 µg/mL; with Staphylococcus aureus [10], 4 µg/mL; with Staphylococcus aureus [11], 32 µg/mL; in the data set on Staphylococcus aureus [12], < 0.25 µg/mL. The minimal effective concentration with Staphylococcus aureus [13] worked out at 4 µg/mL; in the data set with Staphylococcus aureus [14] it was 4 µg/mL; in the data set with Staphylococcus aureus [15], 1 µg/mL; in the data set with Staphylococcus aureus [16], 8 µg/mL; in the data set with Staphylococcus aureus [2], 2 µg/mL.

Regarding `FC(F)(F)c1ccc(NC(=S)N2CCc3c([nH]c4ccc(Cl)cc34)C2)cc1`, the minimal inhibitory concentration (MIC) in the data set on Staphylococcus aureus [1] stood at 2 µg/mL (≈ 4.88 µM). For the same compound, in the data set with Staphylococcus aureus [2], the minimal effective concentration came to 1 µg/mL. Also, in the data set with Staphylococcus aureus [3], the Ratio came to 2.

For the compound `CN(C)C(=O)C1CN(c2nc3ccc(Cl)cc3s2)Cc2[nH]c3ccc(Cl)cc3c21` (racemic), the minimal effective concentration in the data set with Staphylococcus aureus [2] is > 32 µg/mL. The Ratio in the data set on Staphylococcus aureus [3] was 0.

For `O=C(O)C1CN(c2nc3ccc(Cl)cc3s2)Cc2[nH]c3ccc(Cl)cc3c21` (racemic), the GI50 in the data set on HeLa worked out at 65 µg/mL (≈ 155 µM). Also, in the data set with Staphylococcus aureus [1], the MIC is 32 µg/mL (≈ 76.5 µM). Further, the minimal effective concentration in the data set on Staphylococcus aureus [2] was found to be 16 µg/mL. Also, in the data set on Staphylococcus aureus [3], the Ratio is reported as 0.

The record behind these values is ChEMBL document CHEMBL4406847, “Tryptoline-based benzothiazoles re-sensitize MRSA to β-lactam antibiotics” (Bioorg Med Chem, 2019).
